The record followed here is ChEMBL document CHEMBL4411293, “Development of alkyl glycerone phosphate synthase inhibitors: Structure-activity relationship and effects on ether lipids and epithelial-mesenchymal transition in cancer cells” (Eur J Med Chem, 2019).

In data set [1] the target is Alkyldihydroxyacetonephosphate synthase, peroxisomal (Homo sapiens) (UniProt O00116). In words: Binding affinity to AGPS (unknown origin) assessed as change in melting temperature at 180 uM by ThermoFAD assay. Put shortly:
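ThermoFAD: 5 µM Cavia porcellus AGPS with 180 µM compound in 50 mM HEPES pH 7.5, 50 mM NaCl, 5% glycerol; heated 25–70 °C, FAD fluorescence read every 0.2 °C (excitation 485 nm) to give unfolding temperature shift; triplicate, SD within ±0.5 °C.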

Data set [2] can be described thus: Reduction in cell migration rate in human 231MFP cells. On the set-up: scale not given: the % may be the effect or the level left. Format: functional.
For data set [3], the system named is MDA-MB-231. In words: Modulation of epithelial-mesenchymal transition in human MDA-MB-231 cells assessed as upregulation of E-cadherin mRNA expression at 50 to 100 uM after 24 hrs by qRT-PCR analysis. Format: functional, cell-based. Put shortly:
(§1)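 PC-3 and MDA-MB-231 cells in DMEM/10% FBS treated 24 h at 50 and 100 µM, DMSO vehicle as control; E-cadherin, Snail and MMP2 transcripts quantified by RT-PCR; mean of at least four independent experiments.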

A short description of data set [4]: Antimigratory activity in human 231MFP cells at 500 uM after 8 hrs by transwell assay relative to control. Format: functional.
For data set [5], the system named is MDA-MB-231. In words: Modulation of epithelial-mesenchymal transition in human MDA-MB-231 cells assessed as down regulation of snail mRNA expression at 50 to 100 uM after 24 hrs by qRT-PCR analysis. The data set is classed as functional, cell-based. Put shortly:
as §1

Data set [6] concerns PC-3. As to the kind of experiment: Modulation of epithelial-mesenchymal transition in human PC3 cells assessed as down regulation of MMP2 mRNA expression at 50 to 100 uM after 24 hrs by qRT-PCR analysis. Format: functional, cell-based. Put shortly:
as §1
(In general: Real-time PCR tracks product formation cycle by cycle.)

The subject of data set [7] is PC-3. In words: Modulation of epithelial-mesenchymal transition in human PC3 cells assessed as upregulation of E-cadherin mRNA expression at 50 to 100 uM after 24 hrs by qRT-PCR analysis. The data set is classed as functional, cell-based. Put shortly:
as §1

The subject of data set [8] is PC-3. In words: Modulation of epithelial-mesenchymal transition in human PC3 cells assessed as down regulation of snail mRNA expression at 50 to 100 uM after 24 hrs by qRT-PCR analysis. The data set is classed as functional, cell-based. In outline:
as §1

Data set [9] in a line: Reduction in cell survival in human 231MFP cells. Format: functional.
The subject of data set [10] is MDA-MB-231. In words: Modulation of epithelial-mesenchymal transition in human MDA-MB-231 cells assessed as down regulation of MMP2 mRNA expression at 50 to 100 uM after 24 hrs by qRT-PCR analysis. Format: functional, cell-based. In outline: as §1
Data set [11] deals with Alkyldihydroxyacetonephosphate synthase, peroxisomal (Homo sapiens) (UniProt O00116). In words: Inhibition of AGPS (unknown origin) using palmitoyl-DHAP as substrate in presence of [1-14C]hexadecanol by radioactivity based enzymatic assay.
Data set [12] in a line: Down regulation of phospholipids in human 231MFP cells at 500 uM after 24 hrs by LC-MS/MS analysis relative to control. The data set is classed as functional. Put shortly:
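231MFP cells kept serum-free 24 h, then treated 24 h at 500 µM versus DMSO; lipids extracted in chloroform/methanol/PBS (2:1:1) with C12:0 dodecylglycerol and pentadecanoic acid internal standards; reverse-phase C5 LC, ESI triple-quadrupole MS/MS with SRM quantitation; mean ± SD.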

The nature of data set [13]: Cytotoxicity against human 231MFP cells assessed as cell survival at 500 uM after 24 hrs by MTS assay relative to control. Format: cell-based. The conditions noted are these: read-out: Activity. Put shortly:
(§2)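 231MFP cells preincubated with compound (500 µM) or DMSO, then seeded into serum-free survival assay; survival read after 24 and 48 h relative to matched DMSO controls.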
In general terms: Formazan colour is commonly taken as a measure of viable cells.

Data set [14] in a line: Cytotoxicity against human MeT-5A cells at 250 uM after 24 hrs by MTS assay. Format: cell-based. In outline:
(§3)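 Cells seeded at 20x10^3 per well; compound added 24 h later at 50, 100 or 250 µM; after further 24 h MTS reagent added and absorbance read at 490 nm; PC-3 and MDA-MB-231 in DMEM, MeT5A in M199, each with 10% FBS, 37 °C, 5% CO2; three independent experiments, 8 measurements total, mean ± SEM.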

Data set [15] in a line: Cytotoxicity against human 231MFP cells assessed as cell survival at 500 uM after 48 hrs by MTS assay relative to control. Format: cell-based. The conditions noted are these: read-out: Activity. In outline:
as §2

The nature of data set [16]: Antimigratory activity in human 231MFP cells at 500 uM after 6 hrs by transwell assay relative to control. The data set is classed as functional. In outline: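 Transwell chambers coated with collagen; 231MFP cells preincubated with compound or DMSO vehicle before seeding into serum-free migration assay; migration rate read after 6 h versus vehicle control; mean ± SD, n = 3–4 per group.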

Data set [17] in a line: Cytotoxicity against human MeT-5A cells at 100 uM after 24 hrs by MTS assay. Format: cell-based. In outline: as §3
The test system of data set [18] is PC-3. As to the kind of experiment: Antiproliferative activity against human PC3 cells at 100 uM after 24 hrs by MTS assay. The data set is classed as functional, cell-based. In outline:
as §3

Data set [19] relates to MDA-MB-231. As to the kind of experiment: Modulation of epithelial-mesenchymal transition in human MDA-MB-231 cells transfected with AGPS-siRNA assessed as down regulation of snail mRNA expression at 100 uM after 24 hrs by qRT-PCR analysis. The data set is classed as functional, cell-based. Put shortly: (§4)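 MDA-MB-231 cells transfected with AGPS siRNAs (100 pmol total, RNAiMAX) or scramble; 24 h later given compound at 100 µM final or DMSO without detaching, harvested 24 h after that; AGPS, E-cadherin, Snail and MMP2 transcripts by RT-PCR; mean of five independent experiments.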

Data set [20] has as its system MDA-MB-231. In words: Modulation of epithelial-mesenchymal transition in human MDA-MB-231 cells transfected with AGPS-siRNA assessed as down regulation of MMP2 mRNA expression at 100 uM after 24 hrs by qRT-PCR analysis. Format: functional, cell-based. Put shortly:
as §4

The test system of data set [21] is MDA-MB-231. In words: Antiproliferative activity against human MDA-MB-231 cells at 100 uM after 24 hrs by MTS assay. Format: functional, cell-based. Put shortly:
as §3

The subject of data set [22] is PC-3. As to the kind of experiment: Antiproliferative activity against human PC3 cells at 250 uM after 24 hrs by MTS assay. The data set is classed as functional, cell-based. In outline:
as §3

In data set [23] the test system is MDA-MB-231. As to the kind of experiment: Modulation of epithelial-mesenchymal transition in human MDA-MB-231 cells transfected with AGPS-siRNA assessed as upregulation of E-cadherin mRNA expression at 100 uM after 24 hrs by qRT-PCR analysis. The data set is classed as functional, cell-based. Put shortly: as §4
The test system of data set [24] is MDA-MB-231. In words: Antiproliferative activity against human MDA-MB-231 cells at 250 uM after 24 hrs by MTS assay. Format: functional, cell-based. Put shortly: as §3

Each structure is given as a SMILES string. Calls of active or inactive are those of the source. No cut-off for these calls is given here.

Alkyldihydroxyacetonephosphate synthase, peroxisomal (Homo sapiens), sequence (O00116 whole entry): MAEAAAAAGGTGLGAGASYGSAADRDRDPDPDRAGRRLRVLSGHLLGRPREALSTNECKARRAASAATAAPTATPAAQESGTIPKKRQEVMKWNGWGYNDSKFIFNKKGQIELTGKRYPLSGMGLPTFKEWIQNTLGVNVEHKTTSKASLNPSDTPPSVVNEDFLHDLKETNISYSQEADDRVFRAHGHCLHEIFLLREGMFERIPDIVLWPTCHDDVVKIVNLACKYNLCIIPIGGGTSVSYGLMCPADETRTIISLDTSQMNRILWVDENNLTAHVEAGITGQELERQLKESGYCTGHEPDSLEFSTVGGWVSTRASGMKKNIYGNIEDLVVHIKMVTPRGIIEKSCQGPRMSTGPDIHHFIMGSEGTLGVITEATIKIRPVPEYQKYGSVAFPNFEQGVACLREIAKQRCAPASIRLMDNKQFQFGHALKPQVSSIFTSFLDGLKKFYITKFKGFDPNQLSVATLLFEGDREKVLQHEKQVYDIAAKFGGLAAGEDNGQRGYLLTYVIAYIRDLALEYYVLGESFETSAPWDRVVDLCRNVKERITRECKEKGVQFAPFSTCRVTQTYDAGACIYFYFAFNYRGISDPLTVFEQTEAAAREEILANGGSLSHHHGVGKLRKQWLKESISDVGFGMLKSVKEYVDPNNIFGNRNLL

As for `C/C(=C\c1ccccc1F)C(=O)NCc1ccc2[nH]c(=O)[nH]c2c1`, the thermal shift (ΔTm) – broadly, the shift of the melting midpoint relative to a reference – in data set [1] was 2 °C.
`CC(CC(=O)NCc1ccc2[nH]c(=O)[nH]c2c1)c1ccccc1F` (stereo unspecified): the Activity amounted to 48% in data set [2], 48% in [4] and 50% in [9]. The result in the data set on MDA-MB-231 [3], in the data set on MDA-MB-231 [5], with PC-3 [6], with PC-3 [7], in the data set on PC-3 [8] and in the data set with MDA-MB-231 [10] was Active. For the same molecule, in data set [1], the ΔTm was 3.5 °C.
On to `O=C(/C=C/c1ccccc1F)NCc1ccc2[nH]c(=O)[nH]c2c1`, for which the ΔTm in data set [1] worked out at 0 °C.
Take `CC(CC(=O)NCc1ccc2[nH]c(=O)[nH]c2c1)c1c(F)cccc1F` (single isomer, unassigned; (+)): the ΔTm in data set [1] turned out to be 6 °C.
In the case of `O=C(CC(c1ccccc1)c1ccccc1F)NCc1ccc2[nH]c(=O)[nH]c2c1` (stereo unspecified), in data set [11], the inhibition result is “inactive”. For the same molecule, the ΔTm in data set [1] is 0 °C.
As to `CCC(CC(=O)NCc1ccc2[nH]c(=O)[nH]c2c1)c1ccccc1F` (stereo unspecified), in [1], the ΔTm came out at 1 °C.
Regarding `CC(CC(=O)NCc1ccc2[nH]c(=O)[nH]c2c1)c1c(F)cccc1F` (stereo in doubt; 2i) [listing 1 of 2 here], the Activity is on record as 50 - 70% in data set [12], “Non-Toxic” in [14], 78% in [16] and “Non-Toxic” in data set [17]. Further, the viability at 24 h, 500 µM in data set [13] is 44%. Also, the viability at 48 h, 500 µM in [15] amounted to 57%.
Consider `C[C@H](CC(=O)NCc1ccc2[nH]c(=O)[nH]c2c1)c1c(F)cccc1F`, for which the ΔTm in [1] worked out at 3 °C.
Consider `CC(CC(=O)NCc1ccc2[nH]c(=O)[nH]c2c1)c1ccc(F)cc1` (stereo unspecified), for which the thermal shift (ΔTm) in data set [1] was determined as 4 °C.
As to `CC(CC(=O)NCc1ccc2[nH]c(=O)[nH]c2c1)c1cccc(F)c1` (stereo unspecified), in [1], the ΔTm worked out at 3 °C.
`COc1ccccc1C(C)CC(=O)NCc1ccc2[nH]c(=O)[nH]c2c1` (stereo unspecified): the ΔTm in data set [1] is 0 °C.
As for `CC(C(=O)NCc1ccc2[nH]c(=O)[nH]c2c1)c1c(F)cccc1F` (stereo unspecified), the inhibition result in data set [11] was “inactive”. In addition, in data set [1], the ΔTm was 1 °C.
For `CC(Cc1ccccc1F)C(=O)NCc1ccc2[nH]c(=O)[nH]c2c1` (stereo unspecified), the ΔTm in data set [1] amounted to 3 °C.
On to `CC(CC(=O)NCc1ccc2[nH]c(=O)[nH]c2c1)c1ccccc1Br` (stereo unspecified), for which the ΔTm in data set [1] stood at 3.5 °C.
On to `CC(CC(=O)NCc1ccc2[nH]c(=O)[nH]c2c1)c1c(F)cccc1F` (stereo in doubt; 2i) [listing 2 of 2 here], for which, in data set [11], the inhibition entry is “Active”. The outcome in the data set with PC-3 [18] and with MDA-MB-231 [21] was inactive. The outcome in the data set on MDA-MB-231 [3], in the data set with MDA-MB-231 [5], with MDA-MB-231 [19], in the data set with PC-3 [6], in the data set with MDA-MB-231 [20] and in the data set with PC-3 [22] was Active. The result with PC-3 [7], in the data set with MDA-MB-231 [23], in the data set on PC-3 [8], in the data set on MDA-MB-231 [24] and in the data set with MDA-MB-231 [10] was Active. The ΔTm in data set [1] turned out to be 5 °C.
Consider `CC(CC(=O)NCc1ccc2[nH]cnc2c1)c1c(F)cccc1F` (stereo unspecified), for which the inhibition entry in data set [11] was “inactive”. For the same molecule, the outcome in the data set with MDA-MB-231 [3], with MDA-MB-231 [5], with PC-3 [6], in the data set with PC-3 [7], in the data set with PC-3 [8] and with MDA-MB-231 [10] was inactive. Further, the ΔTm in data set [1] came out at 0 °C.
With `C/C(=C\C(=O)NCc1ccc2[nH]c(=O)[nH]c2c1)c1ccccc1F`, the thermal shift (ΔTm) in [1] is 0 °C.
For the molecule `Cc1ccccc1C(C)CC(=O)NCc1ccc2[nH]c(=O)[nH]c2c1` (stereo unspecified), the ΔTm in data set [1] amounted to 3 °C.
`CC(CC(=O)NCc1ccc2[nH]c(=O)[nH]c2c1)c1ccccc1` (stereo unspecified): the ΔTm in [1] was determined as 1.5 °C.
Consider `CC(CC(=O)NCc1ccc2[nH]c(=O)[nH]c2c1)c1ccc(F)cc1F` (stereo unspecified), for which the ΔTm in data set [1] turned out to be 3.5 °C.
In the case of `CC(CC(=O)NCc1ccc2ncc(=O)[nH]c2c1)c1c(F)cccc1F` (stereo unspecified), the ΔTm in [1] was 0 °C.
Still for that read-out and setting: then `CC(CC(=O)Nc1ccc2[nH]c(=O)[nH]c2c1)c1c(F)cccc1F` (stereo unspecified), with 0 °C.
On the same count and under the same terms, then `CC(CC(=O)NCc1ccc2[nH]c(=O)[nH]c2c1)c1ccccc1Cl` (stereo unspecified), with 3.5 °C; and `O=C(CCc1ccccc1F)NCc1ccc2[nH]c(=O)[nH]c2c1`, with 0 °C.
